Data published in ChEMBL document CHEMBL1130176, “Selective inhibitors of cyclic AMP-specific phosphodiesterase: heterocycle-condensed purines” (J Med Chem, 1997).

Species: Cavia porcellus
Test: Compound was tested in vitro for positive chronotropic action.
Type: functional
Conditions: not given
Procedure, shortened: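 Isolated right atrium from male Hartley guinea pig (300–500 g) in Krebs–Henseleit, 95% O2–5% CO2, 25 °C, 0.5 g tension. Cumulative compound concentrations, at least five spanning the EC20. Beating rate recorded by cardiotachometer triggered by isometric contraction. Value is the concentration raising the unstimulated rate by 20% (EC20). DMSO below 0.5% final.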
Compound `CCCn1cnc2c1c1nnnn1c(=O)n2CCC` has an EC20 of over 100 µM.
In the case of `CCCN1C(=O)N2CCCCN=C2c2ncn(CCC)c21`, the EC20 is reported as over 100 µM.
Compound `CCCN1C(=O)N2CCN=C2c2c1ncn2CCC` has an EC20 of over 100 µM.
For `CCCn1cnc2c1n(CCC)c(=O)n1ccnc21`, the EC20 was 19 µM.
In the case of `CCCN1C(=O)N2CCN=C2c2ncn(CCC)c21`, the EC20 is reported as over 100 µM.
Compound `CCCN1C(=O)N2CCCCN=C2c2[nH]cnc21` has an EC20 of over 100 µM.
Compound `CCCn1c(=O)n2ccnc2c2[nH]cnc21` has an EC20 of 90 µM.
Compound `CCCN1C(=O)N2CCCN=C2c2c1ncn2CCC` has an EC20 of over 100 µM.
`CCCn1cnc2c1n(CCC)c(=O)n1nnnc21` was tested, and the EC20 was over 100 µM.
Work on `Nc1cc(-c2ccncc2)c[nH]c1=O` [INAMRINONE] yielded an EC20 of 62 µM.
In the case of `CCCn1c(=O)n2nnnc2c2[nH]cnc21`, the EC20 is reported as over 100 µM.
Compound `CCCN1C(=O)N2CCCN=C2c2[nH]cnc21` has an EC20 of over 100 µM.
With `CCCn1cnc2c1c1nccn1c(=O)n2CCC` the EC20 was 84 µM.
`CCCN1C(=O)N2CCCN=C2c2ncn(CCC)c21` showed an EC20 of over 100 µM.
`CCCN1C(=O)N2CCN=C2c2[nH]cnc21` showed an EC20 of over 100 µM.

Species: Cavia porcellus
Test: In vitro positive chronotropic effect
Type: functional
Conditions: not given
Procedure, shortened: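 Isolated right atrium from male Hartley guinea pigs (300–500 g) in Krebs–Henseleit, 25 °C, 95% O2–5% CO2, 0.5 g tension. Cumulative compound concentrations; beating rate recorded by cardiotachometer triggered by isometric contraction. EC20 is the concentration raising unstimulated rate by 20%, from over five concentrations. DMSO below 0.5% final.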
In the case of `CCCCOc1cc(CC2CNC(=O)N2)ccc1OC` (stereo unspecified) [RO-201724], the EC20 is reported as over 100 µM.
`Cn1c(=O)c2nc[nH]c2n(C)c1=O.O` [THEOPHYLLINE] was tested, and the EC20 was 88 µM.

What follows are compounds tested against Phosphodiesterase 1 (Homo sapiens, UniProt P54750+Q01064+Q14123) (assay: Inhibitory activity against PDE1 from cerebral cortex). Conditions: not given.
Type: tissue-based
Procedure, shortened: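 PDE I (Ca2+/calmodulin-stimulated, cerebral cortex) and PDE III (cGMP-inhibited, heart) isolated by the Reeves method. […] IC50 fitted by nonlinear least squares. Final DMSO below 0.5%.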
For `CCCn1cnc2c1c1nnnn1c(=O)n2CCC`, the IC50 was over 100 µM.
In the case of `CCCCOc1cc(CC2CNC(=O)N2)ccc1OC` (stereo unspecified) [RO-201724], the IC50 is reported as over 300 µM.
Work on `CCCN1C(=O)N2CCCCN=C2c2ncn(CCC)c21` yielded an IC50 of over 100 µM.
`CCCN1C(=O)N2CCN=C2c2c1ncn2CCC` gave an IC50 of over 100 µM.
With `CCCn1cnc2c1n(CCC)c(=O)n1ccnc21` the IC50 was 40 µM.
`CCCN1C(=O)N2CCN=C2c2ncn(CCC)c21` gave an IC50 of over 100 µM.
Compound `CCCN1C(=O)N2CCCCN=C2c2[nH]cnc21` has an IC50 of over 100 µM.
With `CCCn1c(=O)n2ccnc2c2[nH]cnc21` the IC50 was over 100 µM.
`CCCN1C(=O)N2CCCN=C2c2c1ncn2CCC` showed an IC50 of over 100 µM.
`Cn1c(=O)c2nc[nH]c2n(C)c1=O.O` [THEOPHYLLINE] showed an IC50 of 356 µM.
For `CCCn1cnc2c1n(CCC)c(=O)n1nnnc21`, the IC50 was over 100 µM.
With `Nc1cc(-c2ccncc2)c[nH]c1=O` [INAMRINONE] the IC50 was over 300 µM.
`CCCn1c(=O)n2nnnc2c2[nH]cnc21` was tested, and the IC50 was over 100 µM.
Compound `CCCN1C(=O)N2CCCN=C2c2[nH]cnc21` has an IC50 of over 100 µM.
Work on `CCCn1cnc2c1c1nccn1c(=O)n2CCC` yielded an IC50 of 14 µM.
Compound `CCCN1C(=O)N2CCCN=C2c2ncn(CCC)c21` has an IC50 of over 100 µM.
`CCCN1C(=O)N2CCN=C2c2[nH]cnc21` showed an IC50 of over 100 µM.

These compounds were tested against Phosphodiesterase 3 (Homo sapiens, UniProt Q14432+Q13370) (assay: Inhibitory activity against Phosphodiesterase 3 from heart.). Conditions: not given.
Type: protein assay
Procedure, shortened: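 PDE I (Ca2+/calmodulin-stimulated, cerebral cortex) and PDE III (cGMP-inhibited, heart) isolated by the Reeves method. IC50 fitted by nonlinear least squares. Final DMSO below 0.5%.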
For `CCCn1cnc2c1c1nnnn1c(=O)n2CCC`, the IC50 was over 100 µM.
For `CCCCOc1cc(CC2CNC(=O)N2)ccc1OC` (stereo unspecified) [RO-201724], the IC50 was over 300 µM.
`CCCN1C(=O)N2CCCCN=C2c2ncn(CCC)c21` gave an IC50 of over 100 µM.
Compound `CCCN1C(=O)N2CCN=C2c2c1ncn2CCC` has an IC50 of over 100 µM.
`CCCn1cnc2c1n(CCC)c(=O)n1ccnc21` gave an IC50 of over 100 µM.
In the case of `CCCN1C(=O)N2CCN=C2c2ncn(CCC)c21`, the IC50 is reported as over 100 µM.
In the case of `CCCN1C(=O)N2CCCCN=C2c2[nH]cnc21`, the IC50 is reported as over 100 µM.
Work on `CCCn1c(=O)n2ccnc2c2[nH]cnc21` yielded an IC50 of over 100 µM.
`CCCN1C(=O)N2CCCN=C2c2c1ncn2CCC` was tested, and the IC50 was over 100 µM.
In the case of `CCCn1cnc2c1n(CCC)c(=O)n1nnnc21`, the IC50 is reported as over 100 µM.
Compound `CCCn1c(=O)n2nnnc2c2[nH]cnc21` has an IC50 of over 100 µM.
With `CCCN1C(=O)N2CCCN=C2c2[nH]cnc21` the IC50 was over 100 µM.
Work on `CCCn1cnc2c1c1nccn1c(=O)n2CCC` yielded an IC50 of over 100 µM.
For `CCCN1C(=O)N2CCCN=C2c2ncn(CCC)c21`, the IC50 was over 100 µM.
`CCCN1C(=O)N2CCN=C2c2[nH]cnc21` was tested, and the IC50 was over 100 µM.

These compounds were tested on Suncus murinus (assay: (§1) Emetic effect in shrews at 30 mg/kg peroral dose, 0 of 3 animals affected). Conditions: route oral.
Type: functional
`CCCN1C(=O)N2CCN=C2c2ncn(CCC)c21` was tested, and the Emesis was 0.

Each compound was assayed on Suncus murinus (assay: Emetic effect in shrews at 100 mg/kg peroral dose, 0 of 3 animals affected). Conditions: route oral.
Type: functional
`CCCN1C(=O)N2CCN=C2c2ncn(CCC)c21` showed an Emesis of 0.

These compounds were tested on Suncus murinus (assay: as §1). Conditions: route oral.
Type: functional
For `CCCN1C(=O)N2CCN=C2c2ncn(CCC)c21`, the Emesis was 0.

What follows are compounds tested on Suncus murinus (assay: Emetic effect in shrews at 10 mg/kg peroral dose, 3 of 3 animals affected). Conditions: route oral.
Type: functional
`CCCn1cnc2c1n(CCC)c(=O)n1ccnc21` was tested, and the Emesis was 3.
Compound `COc1ccc(C2CNC(=O)C2)cc1OC1CCCC1` (stereo unspecified) [ROLIPRAM] has an Emesis of 3.

These compounds were tested on Suncus murinus (assay: Emetic effect in shrews at 30 mg/kg peroral dose, 3 of 3 animals affected). Conditions: route oral.
Type: functional
Compound `CCCCn1c(=O)c2c(ncn2CC(C)=O)n(CCCC)c1=O` [DENBUFYLLINE] has an Emesis of 3.

Species: Cavia porcellus
Test: Tested in vitro for tracheal relaxation
Type: functional
Conditions: Trachea
Procedure, shortened: (§2)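 Tracheal ring-chains from male Hartley guinea pigs (300–500 g), 37 °C Krebs–Henseleit pH 7.4, 95% O2–5% CO2, 0.5 g tension, isometric recording. After full relaxation with 1.0 μM isoprenaline and washout, spontaneous tone redeveloped. Cumulative compound concentrations then given, at least five spanning the EC50.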
In the case of `CCCn1cnc2c1c1nnnn1c(=O)n2CCC`, the EC50 is reported as 51 µM.
`CCCN1C(=O)N2CCCCN=C2c2ncn(CCC)c21` gave an EC50 of 2.5 µM.
`CCCN1C(=O)N2CCN=C2c2c1ncn2CCC` gave an EC50 of 2.5 µM.
Compound `CCCn1cnc2c1n(CCC)c(=O)n1ccnc21` has an EC50 of 0.5 µM.
For `CCCN1C(=O)N2CCN=C2c2ncn(CCC)c21`, the EC50 was 1 µM.
Compound `CCCN1C(=O)N2CCCCN=C2c2[nH]cnc21` has an EC50 of 53 µM.
Work on `CCCn1c(=O)n2ccnc2c2[nH]cnc21` yielded an EC50 of 1.6 µM.
`CCCN1C(=O)N2CCCN=C2c2c1ncn2CCC` showed an EC50 of 8.2 µM.
`CCCn1cnc2c1n(CCC)c(=O)n1nnnc21` was tested, and the EC50 was 68 µM.
`Nc1cc(-c2ccncc2)c[nH]c1=O` [INAMRINONE] was tested, and the EC50 was 7.4 µM.
Work on `CCCn1c(=O)n2nnnc2c2[nH]cnc21` yielded an EC50 of over 100 µM.
With `CCCN1C(=O)N2CCCN=C2c2[nH]cnc21` the EC50 was 22 µM.
`CCCn1cnc2c1c1nccn1c(=O)n2CCC` gave an EC50 of 0.7 µM.
With `CCCN1C(=O)N2CCCN=C2c2ncn(CCC)c21` the EC50 was 2.1 µM.
With `CCCN1C(=O)N2CCN=C2c2[nH]cnc21` the EC50 was 31 µM.

Species: Cavia porcellus
Test: In vitro guinea pig tracheal relaxation
Type: functional
Conditions: Trachea
Procedure, shortened: as §2
`CCCCOc1cc(CC2CNC(=O)N2)ccc1OC` (stereo unspecified) [RO-201724] was tested, and the EC50 was 0.12 µM.

Species: Cavia porcellus
Test: Negative inotropic response to adenosine in guinea pig left atrium
Type: functional
Conditions: Cardiac atrium, read-out: pA2 (converted)
`Cn1c(=O)c2nc[nH]c2n(C)c1=O.O` [THEOPHYLLINE] was tested, and the Kb was 29.5 µM.

Each compound was assayed against Phosphodiesterase 4 (Homo sapiens, UniProt P27815+Q08499+Q07343+Q08493) (assay: Inhibitory activity against Phosphodiesterase 4 from cerebral cortex.). Conditions: not given.
For `CCCn1cnc2c1c1nnnn1c(=O)n2CCC`, the IC50 was 18 µM.
`CCCN1C(=O)N2CCCCN=C2c2ncn(CCC)c21` gave an IC50 of 13 µM.
In the case of `CCCN1C(=O)N2CCN=C2c2c1ncn2CCC`, the IC50 is reported as 5.1 µM.
With `CCCn1cnc2c1n(CCC)c(=O)n1ccnc21` the IC50 was 1.4 µM.
With `CCCN1C(=O)N2CCN=C2c2ncn(CCC)c21` the IC50 was 1.6 µM.
In the case of `CCCN1C(=O)N2CCCCN=C2c2[nH]cnc21`, the IC50 is reported as over 100 µM.
In the case of `CCCn1c(=O)n2ccnc2c2[nH]cnc21`, the IC50 is reported as 3.1 µM.
Work on `CCCN1C(=O)N2CCCN=C2c2c1ncn2CCC` yielded an IC50 of 49 µM.
In the case of `CCCn1cnc2c1n(CCC)c(=O)n1nnnc21`, the IC50 is reported as 39 µM.
In the case of `CCCn1c(=O)n2nnnc2c2[nH]cnc21`, the IC50 is reported as over 100 µM.
`CCCN1C(=O)N2CCCN=C2c2[nH]cnc21` was tested, and the IC50 was over 100 µM.
For `CCCn1cnc2c1c1nccn1c(=O)n2CCC`, the IC50 was 1.9 µM.
`CCCN1C(=O)N2CCCN=C2c2ncn(CCC)c21` gave an IC50 of 4.7 µM.
For `CCCN1C(=O)N2CCN=C2c2[nH]cnc21`, the IC50 was over 100 µM.
